How the values were obtained:
[1] = target: Metabotropic glutamate receptor 1 (Rattus norvegicus, UniProt P23385); experiment: Antagonist activity at rat mGluR1a expressed in CHO cells assessed as inhibition of intracellular calcium ion mobilization by FLIPR assay; type: functional, cell-based
[2] = Cmax in rat; type: ADME, organism-based; details: in vivo
Method in brief: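 Maximum plasma concentration (ng/ml) measured after oral administration in rat.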

[3] = Oral bioavailability in rat at 5 mg/kg, po; type: ADME, organism-based; details: in vivo
[4] = Oral bioavailability in rat at 1 mg/kg, po; type: ADME, organism-based; details: in vivo
[5] = Oral bioavailability in rat; type: ADME, organism-based; details: in vivo
Mus musculus [6] = experiment: Reduction of inflammatory pain in early phase of formalin-induced mouse at 30 mg/kg, po; type: ADME, organism-based; design: dose 30 mg/kg, route oral; details: in vivo
Method in brief: (§1)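 Mice given compound po at 10 or 30 mg/kg, 30 min before 20 µl 1% formalin into left hind paw; nociceptive behaviour time (s) scored in early phase (0–5 min) and late phase (20–60 min); n = 8-19; significance p < 0.05 / p < 0.01 versus vehicle.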

Mus musculus [7] = experiment: Reduction of inflammatory pain in late phase of formalin-induced mouse at 10 mg/kg, po; type: ADME, organism-based; design: dose 10 mg/kg, route oral; details: in vivo; method in brief: as §1
Mus musculus [8] = experiment: Reduction of inflammatory pain in late phase of formalin-induced mouse at 30 mg/kg, po; type: ADME, organism-based; design: dose 30 mg/kg, route oral; details: in vivo; method in brief: as §1
Rattus norvegicus = experiment: Ratio of drug level in rat from brain to plasma at 3 mg/kg, iv after 1 hr; details: in vivo
[9] = Plasma clearance in rat; type: ADME, organism-based

Chain of Metabotropic glutamate receptor 1 (P23385 whole entry): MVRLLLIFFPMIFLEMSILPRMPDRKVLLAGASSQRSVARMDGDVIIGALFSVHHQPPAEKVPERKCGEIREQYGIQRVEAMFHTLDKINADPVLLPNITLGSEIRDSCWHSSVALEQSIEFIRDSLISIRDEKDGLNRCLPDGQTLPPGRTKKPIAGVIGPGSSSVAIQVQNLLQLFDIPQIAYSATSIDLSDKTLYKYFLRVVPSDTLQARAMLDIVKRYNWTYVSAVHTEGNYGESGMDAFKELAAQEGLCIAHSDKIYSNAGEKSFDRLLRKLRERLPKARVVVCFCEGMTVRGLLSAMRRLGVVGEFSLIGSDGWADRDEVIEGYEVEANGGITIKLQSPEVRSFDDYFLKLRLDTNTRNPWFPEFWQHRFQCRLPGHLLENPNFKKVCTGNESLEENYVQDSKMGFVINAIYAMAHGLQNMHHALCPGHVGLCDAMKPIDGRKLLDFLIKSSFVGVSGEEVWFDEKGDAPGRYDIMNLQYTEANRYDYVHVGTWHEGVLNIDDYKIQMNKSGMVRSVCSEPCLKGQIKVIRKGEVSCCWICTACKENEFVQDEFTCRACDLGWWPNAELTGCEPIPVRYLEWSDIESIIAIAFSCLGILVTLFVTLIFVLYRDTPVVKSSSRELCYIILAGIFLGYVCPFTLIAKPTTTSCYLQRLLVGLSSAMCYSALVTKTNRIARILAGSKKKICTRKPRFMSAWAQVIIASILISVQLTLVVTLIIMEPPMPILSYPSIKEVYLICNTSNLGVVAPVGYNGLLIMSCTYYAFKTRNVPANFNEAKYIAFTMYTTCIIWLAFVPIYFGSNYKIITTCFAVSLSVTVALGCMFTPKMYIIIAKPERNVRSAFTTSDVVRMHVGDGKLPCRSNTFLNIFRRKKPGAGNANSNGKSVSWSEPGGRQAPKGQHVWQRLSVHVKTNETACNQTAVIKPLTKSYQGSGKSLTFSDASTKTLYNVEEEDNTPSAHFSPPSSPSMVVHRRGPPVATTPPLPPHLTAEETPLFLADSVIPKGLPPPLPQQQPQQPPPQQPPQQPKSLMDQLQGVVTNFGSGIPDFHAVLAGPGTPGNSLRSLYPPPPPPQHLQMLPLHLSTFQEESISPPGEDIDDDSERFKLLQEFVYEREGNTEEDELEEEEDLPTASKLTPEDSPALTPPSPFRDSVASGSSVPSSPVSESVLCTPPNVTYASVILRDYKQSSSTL

SMILES: CC(Oc1ccc2[nH]c3c(c2c1)CCNC3=O)C(C)(C)C (centres undefined)
- IC50 [1]: 239 nM

SMILES: COc1ccc2[nH]c3c(c2c1)CCNC3=O
- IC50 [1]: > 10000 nM

SMILES: CC(NC(=O)c1ccc2[nH]c3c(c2c1)CCNC3=O)C(C)(C)C (centres undefined)
- IC50 [1]: > 10000 nM

SMILES: CC(N(C)C(=O)c1ccc2[nH]c3c(c2c1)CCNC3=O)C(C)(C)C (centres undefined)
- IC50 [1]: 120 nM

SMILES: O=C1NCc2c1[nH]c1ccc(OCc3ccccc3)cc21
- IC50 [1]: 683 nM

SMILES: c1ccc(COc2ccc3c(c2)C2CCNCC2N3)cc1 (centres undefined)
- IC50 [1]: > 10000 nM

SMILES: O=C1NN=CC2c3cc(OCc4ccccc4)ccc3NC12 (centres undefined)
- IC50 [1]: 1020 nM

SMILES: O=C1NCCc2c1[nH]c1cc(OCc3ccccc3)ccc21
- IC50 [1]: 2850 nM

SMILES: O=C1NCCc2c1[nH]c1cccc(OCc3ccccc3)c21
- IC50 [1]: 3980 nM

SMILES: O=C1NCCC2c3cc(OCc4ccccc4)ccc3NC12 (centres undefined)
- IC50 [1]: 1670 nM

SMILES: CCCOC(=O)c1[nH]c(C)c(C(=O)O[C@@H](C)C(C)(C)C)c1C
- IC50 [1]: 16 nM

SMILES: O=C1NCCc2c1[nH]c1ccc(OCc3ccccc3)cc21
- Cmax [2]: 145 ng/mL
- bioavailability [3]: 9%
- bioavailability [4]: 0%
- IC50 [1]: 104 nM

SMILES: CC(Oc1ccc2[nH]c3c(c2c1)CCNC3=O)c1ccccc1 (centres undefined)
- IC50 [1]: 380 nM

SMILES: c1ccc(COc2ccc3[nH]c4c(c3c2)CCNC4)cc1
- IC50 [1]: > 10000 nM

SMILES: Cc1cc2[nH]c3c(c2cc1OCc1ccccc1)CCNC3=O
- bioavailability [5]: 36%
- Activity (Mus musculus [6]): Active
- Cmax [2]: 264 ng/mL
- Activity (Mus musculus [7]): Active
- IC50 [1]: 167 nM
- Activity (Mus musculus [8]): Active
- Ratio (Rattus norvegicus): 6.1

SMILES: O=C(NCC12CC3CC(CC(C3)C1)C2)c1ccc2[nH]c3c(c2c1)CCNC3=O
- IC50 [1]: 312 nM

SMILES: O=C(NC1C2CC3CC(C2)CC1C3)c1ccc2[nH]c3c(c2c1)CCNC3=O (centres undefined)
- IC50 [1]: 93 nM

SMILES: O=C1NCCc2c1[nH]c1ccc(OCC3CCCCC3)cc21
- IC50 [1]: 5560 nM

SMILES: O=C(Nc1ccccc1)c1ccc2[nH]c3c(c2c1)CCNC3=O
- IC50 [1]: 1040 nM

SMILES: O=C1CCCc2c1[nH]c1ccc(OCc3ccccc3)cc21
- IC50 [1]: > 10000 nM

SMILES: O=C1NCCc2c1[nH]c1ccc(Oc3ccccc3)cc21
- IC50 [1]: 4070 nM

SMILES: O=C(Nc1ccc2[nH]c3c(c2c1)CCNC3=O)NC12CC3CC(CC(C3)C1)C2
- IC50 [1]: 4660 nM

SMILES: O=C(NC1CC2CCC1C2)c1ccc2[nH]c3c(c2c1)CCNC3=O (centres undefined)
- IC50 [1]: 226 nM

SMILES: O=C1NCCc2c1[nH]c1ccc(NC(=O)C34CC5CC(CC(C5)C3)C4)cc21
- clearance [9]: 52 mL/min/kg
- IC50 [1]: 71 nM

SMILES: O=C(NC12CC3CC(CC(C3)C1)C2)c1ccc2[nH]c3c(c2c1)CCNC3=O
- bioavailability [5]: 12%
- Cmax [2]: 37 ng/mL
- clearance [9]: 54 mL/min/kg
- IC50 [1]: 71 nM

SMILES: O=C1NCCc2c1[nH]c1ccc(O)cc21
- IC50 [1]: > 10000 nM
